# Compound activity (PubChem BioAssay)
# NPY-Y2 PAM-ag – NPY-Y2 potentiators or agonists, primary screen, cell-based; Neuropeptide Y receptor type 2 (Homo sapiens), P49146; cells expressing NPY-Y2, potentiator/agonist read-out; activation, % at 3.6 µM; actives 0.45% (n = 220,000); AID 1359, 2008; in the data active = activation above about 27%;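 also: cells stimulated with NPY near EC25 plus isoproterenol at EC100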
# RAM network inh – inhibitors of the yeast RAM network, primary screen, dse1pr::URA3 reporter, 5-FOA selection | S. cerevisiae dse1pr::URA3 reporter, 5-FOA growth OD615, 2 d; analog-sensitive cbk1-as2 kinase mutant strain | actives 1.8% (n = 190,000) | inhibition, % at 50 µM;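 active = inhibition above a set limit, 3 SD over mean compound inhibition, cut at about 8.4% in these data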;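 also: inhibition rescues growth on 5-FOA so higher OD means more RAM inhibition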
# NPY1 pot ag – NPY-Y1 receptor potentiators or agonists, primary screen, cell-based. NPY-Y1 expressing cells, potentiator/agonist activation. activation, % at 3.6 µM. actives 0.37% (n = 220,000). AID 1304, 2008; in the data active = activation above about 33%, passing the limit was not always enough;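 also: cells stimulated with NPY at EC10 then isoproterenol at EC100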
# Target sequence (P25929 whole entry, looked up): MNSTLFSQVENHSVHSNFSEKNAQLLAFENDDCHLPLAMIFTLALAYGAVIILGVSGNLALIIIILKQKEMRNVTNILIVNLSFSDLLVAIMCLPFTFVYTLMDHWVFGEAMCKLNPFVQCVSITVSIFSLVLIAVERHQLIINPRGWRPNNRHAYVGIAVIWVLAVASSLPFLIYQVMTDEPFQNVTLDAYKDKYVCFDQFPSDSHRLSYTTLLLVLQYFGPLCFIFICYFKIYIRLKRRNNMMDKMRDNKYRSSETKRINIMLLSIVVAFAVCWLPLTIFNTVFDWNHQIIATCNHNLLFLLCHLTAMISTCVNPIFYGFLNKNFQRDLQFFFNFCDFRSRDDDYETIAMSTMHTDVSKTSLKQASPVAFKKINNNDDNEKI
# NPY Y2 blocker – NPY-Y2 receptor antagonists, primary screen, cell-based | Neuropeptide Y receptor type 2 (Homo sapiens), P49146 | NPY-Y2 expressing cells, antagonist mode | inhibition, % at 2.7 µM | actives 0.99% (n = 140,000) | AID 793, 2007; in the data active = inhibition above about 17%
# WT yeast gro inh – growth inhibition of WT strain, primary screen, mitochondrial fusion inhibitor project, WT and mutant strains, chemical genetic; mitochondrial fusion phenotypic screen; inhibition, % at 10 µM; actives 2.1% (n = 190,000); in the data active = inhibition above about 58%; tested in S. cerevisiae
# NPY-Y1 antag – NPY-Y1 receptor antagonists, primary screen, cell-based; actives 1% (n = 200,000); inhibition, % at 3.6 µM; Neuropeptide Y receptor type 1 (Homo sapiens), P25929; HEK293-CNG Y1 cells, membrane potential fluorescence; NPY at EC95, then isoproterenol;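 active = inhibition above the campaign mean inhibition of all tested compounds plus 3 SD, cut at about 20% in these data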
#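 Benchmarks – high control isoproterenol alone, low control NPY with isoproterenol · Material – HEK293 Y1/CNG channel cell line · Times – dye 3 h, compound 60 min room temperature, stimulation 45 min · Probe or stimulus – NPY (25 nM), isoproterenol (1 µM), Ro 20-1724 (25 µM) · Evaluation – % inhibition of NPY effect · Signal – fluorescence, membrane potential probe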
# Numbers stand for hits; n = inactive; x = not tested or not shown. In the library only some 4.9% were active in any assay of this set; here they are far more common.
SMILES,NPY-Y2 PAM-ag,RAM network inh,NPY1 pot ag,NPY Y2 blocker,WT yeast gro inh,NPY-Y1 antag
C=CCOc1c(Br)cc(/C=N/O)cc1OCC,n,n,n,n,n,n
CCCCNC(=S)N(C)/N=C/c1c(F)c(F)c(F)c(F)c1F,n,n,n,n,60,n
C=CCn1c(SCC(=O)Nc2cccc(C(=O)OC)c2)nnc1C(C)NC(=O)c1cccs1 (configuration not stated),n,n,n,n,83,n
COc1cccc(-n2nc(C(=O)Nc3ccc4c(c3)OCO4)c3ccccc3c2=O)c1,n,n,n,n,n,n
Cc1cc(OC(=O)Cc2cccc3ccccc23)c([N+](=O)[O-])c(=O)[nH]1,n,n,n,n,n,n
CN1CCN(S(=O)(=O)c2ccc(N3CCN(C(c4ccccc4)c4ccccc4)CC3)nc2)CC1,n,n,n,x,69,n
COc1ccc(C(NC(=O)c2c(F)c(F)c(F)c(F)c2F)c2ccccc2)cc1 (configuration not stated),35.3,n,63.0,n,n,n
O=C1C2C3C=CC(c4ccccc4)(C2C(=O)N1c1cccc(Cl)c1)C1C(=O)N(c2cccc(Cl)c2)C(=O)C31 (configuration not stated),n,n,n,n,n,n
Cn1c(=O)n(C)c2cc([N+](=O)[O-])c(N3CCN(S(=O)(=O)c4ccc(C(C)(C)C)cc4)CC3)cc21,n,n,n,n,74,n
CCCC[C@@H]1CNC(=S)N1CCC12CC3CC(CC(C3)C1)C2,n,n,n,x,65,n
COc1cccc(C(CC(=O)Nc2cccc3ccccc23)NC(=O)c2ccccc2)c1 (configuration not stated),n,10.1,n,n,n,n
Cc1cc(Nc2ccccc2)n(-c2cccc(Cl)c2)n1,n,n,n,n,n,n
CC1(C)Cc2c(c(N3CCOCC3)nc3sc4c(NCc5ccco5)nnnc4c23)CS1,n,n,n,n,n,n
COc1ccc(C(=O)C2CCCN(Cc3cccn3-c3nccs3)C2)cc1F (configuration not stated),n,n,n,x,n,n
Cc1ccc(C)c(N2CCN(C(=O)c3csc4ccccc34)CC2)c1,n,n,n,n,74.0,n
COc1ccc(/C(C#N)=C/c2ccccn2)cc1,n,x,n,x,x,x
Cc1nc(NCCc2ccc(S(N)(=O)=O)cc2)c2c3c(sc2n1)CCC3,n,n,n,n,n,n
O=C(Nc1nc2ccccc2n1CCN1CCCC1)c1ccc(Cl)cc1,n,n,n,n,n,n
CCOC(=O)c1sc(/N=C/c2c(C)[nH]n(-c3ccccc3)c2=O)c(C#N)c1C,n,n,n,n,77.3,n
Cc1ccc(C(=O)NCCSC2CCCCC2)cc1S(=O)(=O)Nc1ccccc1,n,11,n,n,n,n
Cc1ccc(C(C)C)c(OCCCN2C(=O)NC(C)(C)C2=O)c1,n,n,n,n,n,n
Cc1cccc(Cn2nc(-n3cccc3)c3c(C)cc(C)nc32)c1,n,n,n,x,61.9,n
CCC(C)[C@H]1CNC(=S)N1CCc1cc(C(F)(F)F)cc(C(F)(F)F)c1 (some centres not stated),n,n,n,x,n,n
CCN(CC1COc2ccccc2O1)C(=S)NC1CC2CCC1C2 (configuration not stated),n,n,n,x,67,n
O=C(c1ccccc1)c1nnc(-c2ccncc2)o1,n,n,n,n,71.5,n
SMILES,NPY-Y2 PAM-ag,RAM network inh,NPY1 pot ag,NPY Y2 blocker,WT yeast gro inh,NPY-Y1 antag
CCOc1ccc2nc(SCc3ccc(CC(=O)O)cc3)c(C#N)cc2c1,n,9.5,n,x,n,n
COc1ccc(-c2cc(C(F)(F)F)nc(SCC(=O)Nc3cc(C)on3)n2)cc1OC,n,8.7,n,22.4,n,n
CCN(CC)C(=O)c1sc2nc(-c3cccs3)cc(-c3ccc(Cl)cc3)c2c1N,n,9.2,n,n,n,n
CC(Sc1nc(NC(C)(C)C)nc(N(C)C)n1)C(=O)Nc1ccccc1 (configuration not stated),n,n,n,x,n,n
COc1cc(C)c(NC(=S)Nc2ccc(Cl)c(Cl)c2)cc1OC,n,n,n,n,80,n
O=C(CSc1nc2cc(Cl)ccc2s1)NCc1ccc2c(c1)OCO2,n,10,n,n,n,n
